Data published in ChEMBL document CHEMBL1157190, “Design, synthesis, and anticonvulsant activity of N-phenylamino derivatives of 3,3-dialkyl-pyrrolidine-2,5-diones and hexahydro-isoindole-1,3-diones” (Bioorg Med Chem, 2008).
Activity calls are given as the source filed them. No cut-off for these calls is given here.

Experiments:
Mus musculus [1] = assay: Anticonvulsant activity in ip dosed CF1 albino mouse assessed as inhibition of maximal electroshock-induced electrical stimulus at 300 mg/kg after 4 hrs; format: functional, organism-based; parameters: dose 300 mg/kg
Outline: (§1)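 Male CF-1 mice injected intraperitoneally at 30, 100 and 300 mg/kg, suspended in 0.5% methylcellulose/water. MES or subcutaneous pentylenetetrazole challenge at 0.5 and 4 h; selected compounds also at 1 or 2 h.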

Mus musculus [2] = assay: Anticonvulsant activity in ip dosed CF1 albino mouse assessed as inhibition of subcutaneous pentylenetetrazole-induced electrical stimulus at 300 mg/kg after 4 hrs; format: functional, organism-based; parameters: dose 300 mg/kg; outline: as §1
Mus musculus [3] = assay: Anticonvulsant activity in ip dosed CF1 albino mouse assessed as inhibition of subcutaneous pentylenetetrazole-induced electrical stimulus at 300 mg/kg after 0.5 hr; format: functional, organism-based; parameters: dose 300 mg/kg; outline: as §1
Mus musculus [4] = assay: Neurotoxicity in ip dosed CF1 albino mouse at 300 mg/kg after 0.5 hr by rotarod test; format: toxicity, organism-based; parameters: dose 300 mg/kg, route intraperitoneal; settings: in vivo
Outline: (§2)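 CF-1 mice given 30, 100 or 300 mg/kg ip in 0.5% methylcellulose/water, examined at 0.5 and 4 h. Rotorod test: neurotoxicity is the inability to keep equilibrium on the rod for a given time. Value is the minimum dose giving motor impairment; a dash means none at 300 mg/kg.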

[5] = Lipophilicity, log kw of compound by RP-HPLC; format: physicochemical
Outline: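 RP-HPLC on a C18 end-capped column at room temperature, with UV detection at 214 nm and uracil as the unretained marker. Capacity factor k = (tr − t0)/t0, from the mean of three measurement sets. log k extrapolated to 100% water (log k = log kw − Sφ) to give log kw.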

Mus musculus [6] = assay: Neurotoxicity in ip dosed CF1 albino mouse at 300 mg/kg after 4 hrs by rotarod test; format: toxicity, organism-based; parameters: dose 300 mg/kg, route intraperitoneal; settings: in vivo; outline: as §2
Mus musculus [7] = assay: Anticonvulsant activity in ip dosed CF1 albino mouse assessed as inhibition of maximal electroshock-induced electrical stimulus at 300 mg/kg after 0.5 hr; format: functional, organism-based; parameters: dose 300 mg/kg; outline: as §1
Rattus norvegicus [8] = assay: Anticonvulsant activity in Sprague-Dawley rat assessed as protection against seizure at 30 mg/kg, po after 4 hrs by maximal electroshock test; format: functional
Outline: (§3)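 Male Sprague–Dawley rats; compound suspended in 0.5% methylcellulose/water and given orally at a fixed 30 mg/kg, four rats per time point. MES test run at 0.25, 0.5, 1, 2 and 4 h after dosing, with motor impairment checked in parallel. Read-out: number of rats of four protected.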

Mus musculus [9] = assay: Neurotoxicity in ip dosed CF1 albino mouse after 0.5 hr by rotarod test; format: toxicity, organism-based; settings: in vivo; outline: as §2
Rattus norvegicus [10] = assay: Anticonvulsant activity in Sprague-Dawley rat assessed as protection against seizure at 30 mg/kg, po after 2 hrs by maximal electroshock test; format: functional; outline: as §3
Mus musculus [11] = assay: Anticonvulsant activity in ip dosed CF1 albino mouse assessed as inhibition of subcutaneous pentylenetetrazole-induced electrical stimulus after 0.5 hr; format: functional; outline: as §1
Rattus norvegicus [12] = assay: Anticonvulsant activity in Sprague-Dawley rat assessed as protection against seizure at 50 mg/kg, po after 0.5 hr by subcutaneous pentylenetetrazole test; format: functional
Outline: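 Male Sprague–Dawley rats dosed orally at 50 mg/kg as a 0.5% methylcellulose/water suspension, four animals per time point. Convulsant given subcutaneously at 0.25, 0.5, 1, 2 and 4 h after dosing; rotorod motor impairment assessed in parallel. Read-out: number of rats of four protected.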

Mus musculus [13] = assay: Anticonvulsant activity in ip dosed CF1 albino mouse assessed as inhibition of maximal electroshock-induced electrical stimulus after 0.5 hr; format: functional; outline: as §1
Mus musculus [14] = assay: Neurotoxicity in ip dosed CF1 albino mouse after 4 hrs by rotarod test; format: toxicity, organism-based; settings: in vivo; outline: as §2
Mus musculus [15] = assay: Anticonvulsant activity in ip dosed CF1 albino mouse assessed as inhibition of maximal electroshock-induced electrical stimulus after 4 hrs; format: functional; outline: as §1
Mus musculus [16] = assay: Anticonvulsant activity in ip dosed CF1 albino mouse assessed as inhibition of subcutaneous pentylenetetrazole-induced electrical stimulus after 4 hrs; format: functional; outline: as §1
Rattus norvegicus [17] = assay: Anticonvulsant activity in Sprague-Dawley rat assessed as protection against seizure at 30 mg/kg, po after 0.5 hr by maximal electroshock test; format: functional; outline: as §3
Rattus norvegicus [18] = assay: Anticonvulsant activity in Sprague-Dawley rat assessed as protection against seizure at 30 mg/kg, po after 1 hr by maximal electroshock test; format: functional; outline: as §3
Rattus norvegicus [19] = assay: Anticonvulsant activity in Sprague-Dawley rat assessed as protection against seizure at 30 mg/kg, po after 0.25 hr by maximal electroshock test; format: functional; outline: as §3

Row | Structure (SMILES) | Activity (Mus musculus [1]) | Activity (Mus musculus [2]) | Activity (Mus musculus [3]) | Activity (Mus musculus [4]) | log K [5] | Activity (Mus musculus [6]) | Activity (Mus musculus [7]) | Activity (Rattus norvegicus [8]) | Activity (Mus musculus [9]) | Activity (Rattus norvegicus [10]) | Activity (Mus musculus [11]) | Activity (Rattus norvegicus [12]) | Activity (Mus musculus [13]) | Activity (Mus musculus [14]) | Activity (Mus musculus [15]) | Activity (Mus musculus [16]) | Activity (Rattus norvegicus [17]) | Activity (Rattus norvegicus [18]) | Activity (Rattus norvegicus [19])
1 | CCC1(CC)CC(=O)N(Nc2ccc(Br)cc2)C1=O | inactive | inactive | inactive | Not Active | 2.221 | Not Active | inactive |  |  |  |  |  |  |  |  |  |  |  | 
2 | CCC1(C)CC(=O)N(Nc2ccccc2)C1=O (configuration not stated) |  |  |  |  | 1.695 |  |  | inactive | 100 mg/kg | inactive | 300 mg/kg | inactive | 300 mg/kg |  |  |  |  |  | 
3 | CCCC1(C)CC(=O)N(Nc2ccc(Cl)cc2)C1=O (configuration not stated) |  |  |  |  | 2.445 |  |  | inactive | 100 mg/kg |  | 100 mg/kg |  | 100 mg/kg | 300 mg/kg | 300 mg/kg |  |  |  | 
4 | O=C1C2CCCCC2C(=O)N1Nc1ccc(Cl)cc1Cl (configuration not stated) |  | inactive | inactive |  | 2.425 |  |  |  | 300 mg/kg |  |  |  |  | 300 mg/kg | 100 mg/kg |  |  |  | 
5 | CCC1(CC)CC(=O)N(Nc2ccccc2)C1=O | inactive | inactive | inactive |  | 1.826 | Not Active | inactive |  | 300 mg/kg |  |  |  |  |  |  |  |  |  | 
6 | CC1(C)CC(=O)N(Nc2ccc(Cl)cc2)C1=O |  |  |  |  | 2.08 |  |  |  | 300 mg/kg |  | 100 mg/kg |  | 100 mg/kg | 300 mg/kg | 300 mg/kg | 300 mg/kg |  |  | 
7 | O=C1C2CCCCC2C(=O)N1Nc1ccc(Cl)cc1 (configuration not stated) | inactive | inactive |  | Not Active | 2.224 | Not Active | inactive |  |  |  | 100 mg/kg |  |  |  |  |  |  |  | 
8 | CC1(C)CC(=O)N(Nc2ccc(Cl)cc2Cl)C1=O |  |  |  |  | 2.179 |  |  | inactive | 100 mg/kg |  | 100 mg/kg | inactive |  |  | 100 mg/kg |  | inactive |  | 
9 | CCCCC1(C)CC(=O)N(Nc2ccc(Cl)cc2Cl)C1=O (configuration not stated) | inactive | inactive |  |  | 2.896 | Not Active |  |  | 100 mg/kg |  | 100 mg/kg |  | 100 mg/kg |  |  |  |  |  | 
10 | CCCC1(C)CC(=O)N(Nc2ccccc2Cl)C1=O (configuration not stated) | inactive | inactive |  |  | 2.364 | Not Active |  |  | 300 mg/kg |  | 300 mg/kg |  | 300 mg/kg |  |  |  |  |  | 
11 | CCCCC1(C)CC(=O)N(Nc2ccccc2Cl)C1=O (configuration not stated) | inactive | inactive |  |  | 2.566 | Not Active |  |  | 300 mg/kg |  | 300 mg/kg |  | 300 mg/kg |  |  |  |  |  | 
12 | CCCCC1(C)CC(=O)N(Nc2ccc(Cl)cc2)C1=O (configuration not stated) | inactive | inactive | inactive |  | 2.638 | Not Active | inactive |  | 300 mg/kg |  |  |  |  |  |  |  |  |  | 
13 | CCC1(C)CC(=O)N(Nc2ccc(Br)cc2)C1=O (configuration not stated) | inactive |  |  |  | 2.024 | Not Active |  | 25% | 300 mg/kg | 50% | 300 mg/kg |  | 300 mg/kg |  |  | 100 mg/kg | 50% | 50% | 75%
14 | CCCC1(C)CC(=O)N(Nc2cccc(Cl)c2)C1=O (configuration not stated) | inactive | inactive |  |  | 2.401 | Not Active |  |  | 100 mg/kg |  | 300 mg/kg |  | 300 mg/kg |  |  |  |  |  | 
